Source: the RNAGym collection of RNA variant scans (doi:10.1126/science.aae0568)
This sample holds only a part of the variants without activity.

B1: tRNA (parent)
chain: GUUCCGUUGGCGUAAUGGUAACGCGUCUCCCUCCUAAGGAGAAGACUGCGGGUUCGAGUCCCGUACGGAACG

Variants of: B1
Assay: yeast fitness relative to wild type (ratio to wild type); higher = fitter; tRNA-Arg(CCU), competitive growth, 37 C, YPD
How it was run: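 The tRNA-Arg(CCU) gene variants were made by chemical synthesis with a 3% per-site mutation rate at 69 sites and inserted at the native genomic locus of Saccharomyces cerevisiae. After pooling, the strains were competed in YPD at 37°C for 24 hours in six parallel replicates. Gene amplicons from the start population and each end population were read by 100-nucleotide paired-end sequencing, and Darwinian fitness relative to wild type was taken from genotype frequency changes. Genotypes needed ≥ 100 starting reads, and estimates < 0.5 were set to 0.5.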

Variant	yeast fitness
GUUCCGUUGCCGUAAUGGUAAAGGGUCUCCCUCCUGAGGAGAAGACUACCGGUUCGAGUCCCGUACGGAACG [G10C C22A C24G A36G G48A G50C]	≤ 0.5
GUUCCGUUGCCGUAAUGGUAACGCGUAUCCCUCAUAAGGGGAAGACUGCGGGUUCGAGUUCCGUUCGGAACG [G10C C27A C34A A40G C60U A65U]	≤ 0.5
GUUCCGUUGCCGUAAUGGUAAUGCGUCUCCCUCCUAAGGAGAAGACUGCGGGUUCGAGUCCCGUACGGAGCG [G10C C22U A70G]	0.513
GUUCCGUUGCCGUAAUGGUAACGUGUCUCCCUCCUAAGGAGAAGACUGCGGGUUCGAGUCCCGUACGGAACG [G10C C24U]	0.716
GUUCCGUUGCCGUAAUGGUAACGCGUCUCCCUCCUAAGGAGAAGACUGCGGGUUCGAGUCCCGUACGGCACG [G10C A69C]	0.785
GUUCCGUUGCCGUAAUGGUAACGCGUCUCCCUCCUAAGGAGAAGACUGCGGGUUCGAGUCCCGUACGGGACG [G10C A69G]	0.51
GUUCCGUUGCCGUAAUGGUAACGUGUCUACCUCCUAAGGAGAAGUGAGCAGGUUCGAGUCCCGGACGGAACG [G10C C24U C29A A45U C46G U47A G50A U64G]	0.575
GUUCCGUUGCCGUAAUGGUAACGCGUAUCCCUCCUAAGGAGAAGACUGCGGGUUCGAGUCUCGUACGGAACG [G10C C27A C61U]	≤ 0.5
GUUCCGUUGCCGUAAUGGUAACGCGUCUCCCUCCUAAGGAGAAGACUGCGGGUUCGAGUCCCGUUCGGAACG [G10C A65U]	0.767
GUUCCGUUGCCGUAAUGGUAAUGCGUCUCCCUCCUAAGGAGAACACUGCGGGUUCGAGUCCCGUACGGAACG [G10C C22U G44C]	≤ 0.5
GUUCCGUUGCCGUAAUGGUAAUGCGACUCCCUCCUAAGGAGAAGACUGUGGGUUCGAGUCCCGUUCGGAACG [G10C C22U U26A C49U A65U]	≤ 0.5
GUUCCGUUGCCGUAAUGGUAACGUGUCUCCCUCCUAAGGAGAAGACUGCGGGUUCGAGUCCCGUACGCAACG [G10C C24U G68C]	≤ 0.5
GUUCCGUUGCCGUAAUGGUAACGUGUCUCCCUCCUAAGGAGAAGAUUGCGGGUUCGAGUCCCGCACGGAACG [G10C C24U C46U U64C]	≤ 0.5
GUUCCGUUGCCGUAAUGGUAAUGCGUCUCCCUCCUAAGGAGAAGACUGCGGGUUCGAGGUCCGUACGGAACG [G10C C22U U59G C60U]	≤ 0.5
GUUCCGUUGCCGUAAUGGUAACGCGUAUCCCUCCUAAGGAGUAGACUGCGGGUUCGAGUCCGGUACGGAACG [G10C C27A A42U C62G]	0.556
GUUCCGUUGCAGUAAUGGUAACGCGUCUCCCUCCUAAGGAGAAGACUGGGGGUUAGAGUCCCGUACGGAACG [G10C C11A C49G C55A]	≤ 0.5
GUUCCGUUGCGGUAAUGGUAACGCGUCUCCCUCCUAAGGAGAAGACUGCGGGUUCGAGUCCCGUACGGAACG [G10C C11G]	0.682
GUUCCGUUGCCGUAAUGGUAAGGCGUCUCCCUUCUCAGGUGAAGACUGCGGGUUCGAGUCCCGUACGGAACG [G10C C22G C33U A36C A40U]	≤ 0.5
GUUCCGUUGCUGUAAUGGUCACGCGUCUCCCUCCUAAGGAGAAGACUGCGGGUUCGUGUCCCGUACGGAACG [G10C C11U A20C A57U]	≤ 0.5

Variant	yeast fitness
GUUCCGUUGCCGUAAUGGUAACGGGUCCCCCUCCUAGGGAGAAGACAGCGGGUUCGAGUCCCGUACGGAACG [G10C C24G U28C A37G U47A]	≤ 0.5
GUUCCGUUGCUGUAAUGGUAACGCCUCUCGCUCCUAAGGAGAAGACUGCGGGUUCGAGUCCCGUACCGAACG [G10C C11U G25C C30G G67C]	0.511
GUUCCGUUGCCGUAAUGGUAACGGGUCUCCCUCGUAAGGAGAAGACUGCGGGUGCGAGUCCCGUACGGAUCG [G10C C24G C34G U54G A70U]	0.703
GUUCCGUUGCCGUAAUGGUAAAGGGCCUCCCUCCUAAGGAGAAGACUGCGGGAUCGAGUCCCGUACGGAACG [G10C C22A C24G U26C U53A]	≤ 0.5
GUUCCGUUGCCGUAAUGGUAACGAGUCUCCCUGCUAAGGGGGAGACUGCGGGUUCGAGUCCCGUACGGAACG [G10C C24A C33G A40G A42G]	≤ 0.5
GUUCCGUUGCCGUAAUGGUAAUGCGUCUCCCUCCUAAGGAGAAGACUGCGGGUUCGAGUCUCGUACGGAACG [G10C C22U C61U]	0.518
GUUCCGUUGCCGUAAUGGUAACGUGUCUCCCUCUUUAGGAGAAGAAUGCGGGUUCGAGUCCCGUACGGCACG [G10C C24U C34U A36U C46A A69C]	≤ 0.5
GUUCCGUUGCCGUAAUGGUAAAGGGUCUCCCUCCUAAGGAGAAGACUGCGGGAUCGAGUCCCGUACGGAACG [G10C C22A C24G U53A]	0.547
GUUCCGUUGCCGUAAUGGUAACGUGUCUCCCUCCUAAGGAGAAGACUGCGGAUUCAAGUCCCGUACGGAACG [G10C C24U G52A G56A]	≤ 0.5
GUUCCGUUGCCGUAAUGGUAACGCGUCUCCCUCCUAAGGAGAAGACUGCGGGUUCGAGUCCCGUACGGAGCG [G10C A70G]	0.644
GUUCCGUUGCCGUAAUGGUAACGCGUCUCCCUCCUAAGGAGAAGACUGCGGGUUCGAGUCCCGUACGGAUCG [G10C A70U]	0.75
GUUCCGUUGCAGUAAUGGUAACGCGUCUCCCUCCUACGGAGAAGACUGGGGGUUCGAGUCCCGUACGCGACG [G10C C11A A37C C49G G68C A69G]	≤ 0.5
GUUCCGUUGCUGUAAUGGUAACGCGACUCCCUCCUAAGGAGAAGACUGUGGGUUCGAGUCCCGUUCGGAACG [G10C C11U U26A C49U A65U]	≤ 0.5
GUUCCGUUGCCGUAAUGGUAACGUGUCUGCCUCCUAAGGAGAAGUGAGCAGGUUCGAGUCCCGGACGGAACG [G10C C24U C29G A45U C46G U47A G50A U64G]	0.536
GUUCCGUUGCCGUAAUGGUAAAGCGUCUCCCUCCUAAGGAGAAGACUGCGGGUUCCAGUCCCGUGCGGAACG [G10C C22A G56C A65G]	≤ 0.5
GUUCCGUUGCCGUAAUGGUAAGGCGUCUGCCUCCUAAGGAGAAGAUUGCGGGUUCGAGUCCCGUCCGGAACG [G10C C22G C29G C46U A65C]	≤ 0.5
GUUCCGUUGCCGUAAUGGUAACGGGUCUCCCUCCUAAGGAGAAGACUGCAGGUUCGAGUCCCGUACGGAACG [G10C C24G G50A]	≤ 0.5
GUUCCGUUGCCGUAAUGGUAACGAGUCUCCCUCCUAAGGAGAAGACUGCGAGUUCGAGUCCCGUGCGGACCG [G10C C24A G51A A65G A70C]	0.55
GUUCCGUUGCCGUAAUGGUAACGCGUGUCCCUCCUAAGGAGCAGACUGAGGGUUCGAGUCCCGUACGGAACG [G10C C27G A42C C49A]	≤ 0.5
